Shown is part of a subset that was picked to be rich in hits.
T cruzi growth-1: T. cruzi intracellular proliferation inhibitors, primary screen, cell-based, beta-gal Tulahuen parasites, NIH3T3 host, luminescence; T. cruzi beta-gal in NIH3T3, GalScreen luminescence, 90 h; inhibition, % at 8.34 µM; 77,000 tested, 5.9% active; AID 624255, 2012;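 active means mean inhibition above about 93%, with at least 55% of replicates each passing it, limit read from the data, passing the limit was not always enough; inconclusive means only one of those two conditions holds; inactive means neither condition holds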
IDH1 mut inh: inhibitors of IDH1 R132H reductase, primary screen, biochemical, plate reader, single point; diaphorase/resazurin fluorescence, 60 min; 70,000 tested, 0.18% active; inhibition, % at 10 µM; Isocitrate dehydrogenase [NADP] cytoplasmic (Homo sapiens), O75874; in the data active means inhibition above about 34%; inconclusive means no clear call, values can overlap the other calls; inactive means below about 11%
Target sequence (O75874 whole entry R132H): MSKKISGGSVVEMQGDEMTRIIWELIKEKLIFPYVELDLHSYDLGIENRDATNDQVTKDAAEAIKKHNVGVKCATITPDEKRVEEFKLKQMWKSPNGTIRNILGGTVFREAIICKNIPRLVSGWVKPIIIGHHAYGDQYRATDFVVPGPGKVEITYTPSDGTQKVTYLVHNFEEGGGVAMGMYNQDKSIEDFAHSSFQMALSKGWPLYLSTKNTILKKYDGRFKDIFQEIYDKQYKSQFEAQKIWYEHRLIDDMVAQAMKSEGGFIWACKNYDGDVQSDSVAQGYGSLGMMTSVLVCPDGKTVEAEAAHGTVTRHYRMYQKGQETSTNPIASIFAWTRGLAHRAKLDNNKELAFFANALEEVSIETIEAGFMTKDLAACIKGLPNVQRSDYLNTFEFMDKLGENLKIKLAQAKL
GASC1 inh: inhibitors of GASC-1 (KDM4C) histone demethylase, primary screen, biochemical, single concentration HTS; GST-KDM4C 2-372, H3K9me3 peptide, LANCE TR-FRET; AID 720574, 2013; Lysine-specific demethylase 4C (Homo sapiens), Q9H3R0; inhibition, % at 12.5 µM; 96,000 tested, 0.15% active;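 active means mean replicate inhibition above about 25%, with at least 55% of replicates also reaching it, limit read from the data, passing the limit was not always enough; inconclusive means only one of those two conditions met; inactive means neither condition met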
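System – N-terminal GST-fused human GASC-1 (KDM4C) fragment, residues 2-372 · Input – enzyme final amount 10 nM · Technique – LANCE TR-FRET, Eu antibody, ULight-streptavidin, EDTA, ex 340 nm, em 618/671 nm · Medium – HEPES buffer, pH 7.5, plus ascorbate · Incubation – enzyme reaction 30 min, then detection 60 min, both room temperature · Reagent – H3K9me3 peptide with Fe(II)/2OG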
T cruzi growth-2: T. cruzi intracellular proliferation inhibitors, confirmation, cell-based, NIH3T3 host, beta-gal parasite, luminescence, cherry-pick. shares compounds with T cruzi growth-1. T. cruzi beta-gal in NIH3T3, GalScreen luminescence, 90 h. inhibition, % at 8.35 µM. 5,600 tested, 72% active;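 active means mean replicate inhibition above about 95% and at least 55% of replicates individually reaching it, limit read from the data; inconclusive means only one of the two criteria is met; inactive means neither criterion is met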
T cruzi growth-3: inhibitors of intracellular T. cruzi replication, confirmation, NIH3T3 host cells, beta-gal parasites, cherry-pick, set 2; shares compounds with T cruzi growth-1; T. cruzi beta-gal in NIH3T3, GalScreen luminescence, 90 h; inhibition, % at 2.09 µM; 5,600 tested, 21% active; AID 651740, 2012;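 active means mean inhibition above about 95%, with at least 55% of replicates also reaching it, limit read from the data; inconclusive means meets just one of the two conditions; inactive means meets neither condition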
NIH3T3 tox: cytotoxicity in mouse NIH/3T3 fibroblasts, confirmation, cytotoxicity control for T. cruzi proliferation inhibitor project, cell-based, cherry-pick, single point; shares compounds with T cruzi growth-1; NIH/3T3 viability, CellTiter-Glo ATP luminescence, 90 h; cytotoxicity (signal decrease), % at 8.35 µM; 5,600 tested, 14% active;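 active means mean signal decrease across replicates above about 35% based on untreated-well scatter, with enough replicates individually passing, limit read from the data; inconclusive means no rule stated though some were filed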
NIH3T3 tox 2: NIH/3T3 fibroblast cytotoxicity, confirmation, cytotoxicity control, cell-based, cherry-pick, single point, set 2; NIH/3T3 viability, CellTiter-Glo ATP luminescence, 90 h; shares compounds with T cruzi growth-1; inhibition, % at 24.9 µM; 5,600 tested, 56% active;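 active means mean loss of cell viability signal at or above a set limit, and enough replicates individually reaching it; inconclusive means meets only the mean limit or only the replicate share; inactive means meets neither condition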
A number is an active result; – = inactive; ? = inconclusive; · = no result given.

SMILES | T cruzi growth-1 | IDH1 mut inh | GASC1 inh | T cruzi growth-2 | T cruzi growth-3 | NIH3T3 tox | NIH3T3 tox 2
O=C(Cc1ccccn1)N1CCCCN2[C@H](CO)[C@H](c3ccc(C#Cc4ccccc4)cc3)[C@@H]2C1 | 116 | · | – | 109 | – | 36 | 46
C#CCN1C(C)=C(C(=O)CCO)C(c2cccc(-n3oo3)c2)C(C(=O)OC)=C1C (centres undefined) | · | – | · | · | · | · | ·
OC[C@H]1O[C@@H](n2cnc3cc(Cl)c(Cl)cc32)C(O)[C@H]1O (some centres undefined) | · | – | · | · | · | · | ·
O=C(Cc1ccncc1)N1CCCCN2[C@@H](CO)[C@@H](c3ccc(C#Cc4ccccc4F)cc3)[C@@H]2C1 | – | · | – | · | · | · | ·
Cc1c(O)c(C(=O)O)c(O)c2c1[C@H](C)[C@@H](C)OC2=O | · | – | · | · | · | · | ·
C[C@H]1CN([C@@H](C)CO)C(=O)CCCn2cc(nn2)CO[C@H]1CN(C)C(=O)Oc1cccc2ccccc12 | 117 | – | – | – | – | – | –
C=CCN1CCC23c4c5ccc(O)c4OC2/C(=N\NC(=O)c2ccccc2)CCC3(O)C1C5 (centres undefined) | · | – | · | · | · | · | ·
COc1ccc(C#Cc2ccc([C@H]3[C@@H](CO)N4CCCCN(C(=O)Cc5cccnc5)C[C@@H]34)cc2)cc1 | 125 | · | – | 99 | 103 | 36 | 86
COc1ccc(C#Cc2ccc([C@H]3[C@@H](CO)N4CCCCN(C(=O)Cc5cccnc5)C[C@H]34)cc2)cc1 | 115 | · | – | 102 | – | 46 | 103
O=C(Cc1cccnc1)N1CCCCN2[C@H](CO)[C@@H](c3ccc(C#CC4(O)CCCC4)cc3)[C@@H]2C1 | – | · | – | · | · | · | ·
N#Cc1cccc(-c2ccc([C@H]3[C@H](CO)N4CCCCN(C(=O)Cc5cccnc5)C[C@@H]34)cc2)c1 | 109 | · | – | 103 | – | – | 55
C=CC1C[N+]2([O-])CCC1CC2C(O)c1ccnc2ccccc12 (centres undefined) | · | – | · | · | · | · | ·
COc1ccc(-c2ccc([C@H]3[C@@H](CO)N4CCCCN(C(=O)Cc5ccccc5)C[C@H]34)cc2)cc1 | – | · | – | · | · | · | ·
CCCC#Cc1ccc([C@@H]2[C@H](CO)N3CCCCN(C(=O)Cc4ccccn4)C[C@@H]23)cc1 | – | · | – | · | · | · | ·
O=C(Cc1ccccn1)N1CCCCN2[C@H](CO)[C@@H](c3ccc(-c4ccccc4)cc3)[C@H]2C1 | – | · | – | · | · | · | ·
O=C(Cc1cccnc1)N1CCCCN2[C@@H](CO)[C@@H](c3ccc(/C=C/c4ccccc4)cc3)[C@@H]2C1 | 108 | · | – | 97 | – | – | 106
C/C=C(/C)C(=O)OC1CCN2CC=C(COC(=O)C(O)(C(C)O)C(C)(C)O)C12 (centres undefined) | · | – | · | · | · | · | ·
C/C=C/c1ccc([C@H]2[C@@H](CO)N3CCCCN(C(=O)Cc4ccncc4)C[C@H]23)cc1 | – | · | – | · | · | · | ·
CC(C)CC#Cc1ccc([C@@H]2[C@@H](CO)N3CCCCN(C(=O)Cc4ccccn4)C[C@@H]23)cc1 | – | · | – | · | · | · | ·
O=C(O)c1[nH]c2ccc(Cl)cc2c1CC(=O)N1CCC2(CC1)OCCO2 | · | – | · | · | · | · | ·
C/C=C/c1ccc([C@H]2[C@H](CO)N3CCCCN(C(=O)Cc4cccnc4)C[C@@H]23)cc1 | – | · | – | · | · | · | ·
[N-]=[N+]=Nc1cccc(C(=O)O)c1 | · | – | · | · | · | · | ·
N#Cc1cccc(-c2ccc([C@@H]3[C@@H](CO)N4CCCCN(C(=O)Cc5ccccc5)C[C@@H]34)cc2)c1 | – | · | – | · | · | · | ·
COc1cccc(-c2ccc([C@H]3[C@@H](CO)N4CCCCN(C(=O)Cc5ccncc5)C[C@H]34)cc2)c1 | 107 | · | – | 110 | – | – | 48
COc1ccc(C#Cc2ccc([C@@H]3[C@@H](CO)N4CCCCN(C(=O)Cc5cccnc5)C[C@H]34)cc2)cc1 | 100.2 | · | – | 106.2 | – | – | 105.1
SMILES | T cruzi growth-1 | IDH1 mut inh | GASC1 inh | T cruzi growth-2 | T cruzi growth-3 | NIH3T3 tox | NIH3T3 tox 2
O=C(Cc1ccccn1)N1CCCCN2[C@H](CO)[C@@H](c3ccc(C#Cc4ccccc4)cc3)[C@@H]2C1 | – | · | – | · | · | · | ·
N#Cc1ccc(-c2ccc([C@@H]3[C@@H](CO)N4CCCCN(C(=O)Cc5ccccc5)C[C@H]34)cc2)cc1 | – | · | – | · | · | · | ·
COc1cccc(-c2ccc([C@H]3[C@@H](CO)N4CCCCN(C(=O)Cc5ccncc5)C[C@@H]34)cc2)c1 | 111 | · | – | 110 | – | – | –
C=CCN1CC[C@]2(C)c3cc(O)ccc3CC1[C@@H]2C | · | – | · | · | · | · | ·
COC(=O)[C@@H]1[C@@H](CO)[C@@H]2Cn3c(ccc(-c4ccccc4)c3=O)[C@H]1N2CC1CCCCC1 | – | · | – | · | · | · | ·
COC(=O)C1=CO[C@H](C)[C@@H]2CN3CCC4(C(=O)Nc5ccccc54)C3C[C@H]12 (some centres undefined) | · | – | · | · | · | · | ·
C=CC1CN2CCC1CC2C(OC(=O)c1ccco1)c1ccnc2ccccc12 (centres undefined) | · | – | · | · | · | · | ·
O=C(Cc1ccccn1)N1CCCCN2[C@@H](CO)[C@H](c3ccc(-c4ccccc4)cc3)[C@@H]2C1 | 104.9 | · | – | ? | – | – | –
N#Cc1cccc(-c2ccc([C@@H]3[C@@H](CO)N4CCCCN(C(=O)Cc5ccncc5)C[C@H]34)cc2)c1 | 108 | · | – | – | – | – | 37
N#Cc1cccc(-c2ccc([C@@H]3[C@H]4CN(C(=O)Cc5ccccc5)CCCCN4[C@H]3CO)cc2)c1 | – | · | – | · | · | · | ·
COC(=O)[C@@H]1[C@@H](CO)[C@@H]2Cn3c(ccc(-c4ccccc4)c3=O)[C@H]1N2CC1CCCC1 | · | · | – | · | · | · | ·
COc1ccc(C#Cc2ccc([C@H]3[C@H](CO)N4CCCCN(C(=O)Cc5ccncc5)C[C@@H]34)cc2)cc1 | 106 | · | – | 108 | – | – | 105
N#Cc1cccc(-c2ccc([C@H]3[C@@H](CO)N4CCCCN(C(=O)Cc5cccnc5)C[C@H]34)cc2)c1 | – | · | – | · | · | · | ·

From PubChem BioAssay
